Assay results collected from several papers.
Compare with care: the assays were run in different laboratories.
Target: Serine/threonine-protein kinase MARK1 (MARK1, Homo sapiens, UniProt Q9P0L2)

Compound | effect on | mode | technique | tested at | endpoint | result
FC(F)c1nc2ccccc2n1-c1nc(N2CCOCC2)nc(N2CCOCC2)n1 | enzyme activity | inhibitor |  | 10 µM | remaining activity | 106%
CCCCN(CCCC)C(=O)CN1C[C@@H](c2cc(OC)c3c(c2)OCO3)[C@H](C(=O)O)[C@H]1CC(C)(C)CCC | cell-free assay |  | competition with immobilised ligand | 1 µM | remaining binding | 88.7%
COc1cc2ncnc(Nc3ccc(Oc4ccccc4)cc3C)c2cc1OC | enzyme activity | inhibitor |  | 1 µM | inhibition | 8%
Cc1nn(CC(F)(F)F)cc1Nc1ncc(C2CC2)c(NCc2ccc(S(N)(=O)=O)cc2)n1 | enzyme activity | inhibitor | radiometric | 1 µM | remaining activity | 108%
CC1=C(C#N)C(c2ccc3c(c2)c(NC(=O)c2ccccc2C)nn3C)C(C#N)=C(C)N1 | cell-free assay |  | competition with immobilised ligand | 1 µM | remaining binding | 100%
O=C(NCCCNc1nc(Nc2cccc(CN3CCOCC3)c2)ncc1C1CC1)C1CCC1 | enzyme activity | inhibitor | radiometric | 1 µM | remaining activity | -5%
CN(C)c1nccc(-c2cnn3ncccc23)n1 | binding |  |  | 1 µM | remaining binding | 96%
C=CC(=O)Nc1cc(Nc2nccc(Nc3cc(Cl)c(F)cc3C(C)(C)O)n2)c(OC)cc1N1CC[C@@H](N(C)C)C1 | enzyme activity | inhibitor |  | 1 µM | inhibition | 4%
C[C@@H](c1cccc(C#N)c1)n1cc(Cl)cc(C(N)=O)c1=N | cell-free assay |  | competition with immobilised ligand | 1 µM | remaining binding | 100%
CC/C(=N\NC(=O)NCc1cccc(O)c1)c1ccc(O)c(C)c1O | enzyme activity | inhibitor |  | 0.1 µM | inhibition | -2.5%
Cc1nn(CC(F)(F)F)cc1Nc1ncc(Br)c(NCCc2cnc[nH]2)n1 | enzyme activity | inhibitor | radiometric | 1 µM | remaining activity | 49%
Cc1ccc(Nc2nccc(N(C)c3ccc4c(C)n(C)nc4c3)n2)cc1S(N)(=O)=O | enzyme activity | inhibitor |  | 0.3 µM | inhibition | 19%
CCC(=O)N[C@H]1CC[C@@H](C(=O)N(C)c2ccc(-c3nc4ccccc4o3)cc2)C1 | cell-free assay |  | competition with immobilised ligand | 1 µM | remaining binding | 100%
FC(F)(F)Oc1cccc(-c2cnc3ccc(-c4ccncc4)nn23)c1 | enzyme activity | inhibitor | radiometric | 1 µM | activity vs control | 92%
Cc1nn(CC(F)(F)F)cc1Nc1ncc(C2CC2)c(NCCc2c[nH]cn2)n1 | enzyme activity | inhibitor | radiometric | 1 µM | remaining activity | 71%
CO[C@@H](C)c1c(Nc2ccc([C@@H](N(C)C(=O)C3CCS(=O)(=O)CC3)C(F)(F)F)cc2)cnc2cc(Cl)nn12 | cell-free assay |  | competition with immobilised ligand | 1 µM | remaining binding | 81%

Compound | effect on | mode | technique | tested at | endpoint | result
C[S+]([O-])c1ccc(-c2nc(-c3ccncc3)c(-c3ccc(F)cc3)[nH]2)cc1 (centres unmarked) | cell-free assay |  |  | 0.5 µM | remaining signal | 105%
CNC(=O)c1cc(Oc2ccc(NC(=O)Nc3ccc(Cl)c(C(F)(F)F)c3)cc2)ccn1 | enzyme activity | inhibitor |  | 10 µM | inhibition | 8%
Cc1nn(CC(F)(F)F)cc1Nc1ncc(Br)c(NCc2ccc(S(N)(=O)=O)cc2)n1 | enzyme activity | inhibitor | radiometric | 1 µM | remaining activity | 90%
Cc1ncc([N+](=O)[O-])n1C(=NO)c1ccccc1C(F)(F)F | enzyme activity | inhibitor |  | 10 µM | inhibition | 34.2%
CS(=O)(=O)CCNCc1ccc(-c2ccc3ncnc(Nc4ccc(OCc5cccc(F)c5)c(Cl)c4)c3c2)o1 | cell-free assay |  |  | 0.5 µM | remaining signal | 149%
O=C(NCCCNc1ccnc(Nc2cccc(NC(=O)N3CCCC3)c2)n1)C1CCC1 | enzyme activity | inhibitor | radiometric | 1 µM | remaining activity | 72%
COc1cc(/C=C/C(=O)CC(=O)/C=C/c2ccc(O)c(OC)c2)ccc1O | enzyme activity | inhibitor |  | 1 µM | activity vs control | 79%
CC(=O)C1=C(C)N(c2cccc(C(F)(F)F)c2)C(=O)N[C@@H]1c1ccc(C#N)nc1 | cell-free assay |  | competition with immobilised ligand | 1 µM | remaining binding | 100%
O=C1NC(=O)c2cc(Nc3ccc(F)cc3)c(Nc3ccc(F)cc3)cc21 | cell-free assay |  |  | 0.5 µM | remaining signal | 98.9%
CCN(CC)CCNC(=O)c1c(C)[nH]c(/C=C2\C(=O)Nc3ccc(F)cc32)c1C | enzyme activity | inhibitor |  | 10 µM | inhibition | 92%
c1cc(CN2CCOCC2)cc(Nc2nccc(NCCc3cnc[nH]3)n2)c1 | enzyme activity | inhibitor | radiometric | 1 µM | remaining activity | 75%
Cc1cc(C)c(-n2ccn3nc(-c4cccnc4)cc23)cc1NC(=O)c1cc(C#N)cc(S(F)(F)(F)(F)F)c1 | cell-free assay |  | competition with immobilised ligand | 0.1 µM | remaining binding | 96.7%
CSc1nc(C)c(-c2ccnc(Nc3ccc(N4CCOCC4)cc3)c2)[nH]1 | enzyme activity | inhibitor |  | 10 µM | inhibition | 20.1%
O=C1Nc2ccc(Cl)cc2C1=Cc1cc(Cl)c(O)c(Cl)c1 | cell-free assay |  |  | 0.5 µM | remaining signal | 89.5%
Cc1nn(CC(F)(F)F)cc1Nc1nccc(NCc2ccc(S(N)(=O)=O)cc2)n1 | enzyme activity | inhibitor | radiometric | 1 µM | remaining activity | 107%
C[C@H](c1ccnc(Nc2nc3ccc(-c4cc(N(C)C)ncn4)cc3[nH]2)c1)N1CCN(C(=O)CC(F)(F)F)CC1 | cell-free assay |  | competition with immobilised ligand | 0.1 µM | remaining binding | 100%
